# Screening data from PubChem BioAssay.
# bCat KO growth: beta-catenin-lacking colon tumor cell growth suppression. viability, % at 10 µM. 140,000 compounds, 1.5% hits. HCT116 beta-catenin knockout viability, CellTiter-Glo, 60 h; hits give low values;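 active = viability at or under a set limit, the compound median less 4 SD, cut at about 6% in these data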;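 also: 0% = Hyamine 1622 control at 20 µM and 100% = untreated cell control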
# H69AR inhibit: growth inhibitors of human H69AR lung tumor cells; H69AR lung tumor viability, ATP luminescence, 72 h; hits give low values; viability, % at 10 µM; 85,000 compounds, 6% hits; AID 598;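 active = viability at or below 40%; inactive = viability above 40%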;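 also: multidrug resistant small cell line overexpressing MRP-1 efflux transporter; 100% = mean luminescence of untreated control wells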
# Lung fibro prol: blocks proliferation of human lung fibroblasts. viability, % at 10 µM. LL 47 human lung fibroblast viability, ATP luminescence; hits give low values. 85,000 compounds, 1.1% hits;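 active = viability at or below 50% in the single dose screen; inactive = viability above 50%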;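 also: compound exposure lasted 72 h before the ATP readout; 100% = median luminescence of untreated cell-only wells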
#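 Test system: LL 47 human lung fibroblasts / Incubation: 72 h compound exposure at 37 °C after overnight plating / Technique: luminescent ATP detection, CellTiter-Glo / Compound dosing: 0.1% DMSO in all compound wells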
# HCT116 PTEN-null: PTEN-deleted cell growth suppression; HCT116 PTEN-null viability, CellTiter-Glo, 60 h; hits give low values; viability, % at 10 µM; 140,000 compounds, 1.2% hits; AID 827;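 active = viability at or below a set limit, 4 SD under the median of all tested compounds, cut at about 3.7% in these data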;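 also: PTEN knockout HCT116 line with beta catenin targeted HCT116 as companion control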
# HUVEC prolif 384: inhibitors of human endothelial cell proliferation | HUVEC proliferation, CellTiter-Glo luminescence, 72 h; hits give low values | viability, % at 10 µM (by protocol) | 86,000 compounds, 1.1% hits | AID 648;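 active = viability at or below 30%; inactive = viability above 30%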;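 also: 100% = median luminescence of DMSO-only cell control wells on each plate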
# Active calls of the source: *; . = no result shown. Many of the other results were omitted from the sample, so hits are more common in it than they were.
SMILES,bCat KO growth,H69AR inhibit,Lung fibro prol,HCT116 PTEN-null,HUVEC prolif 384
COC(=O)c1ccc(Sc2nnnn2-c2ccccc2)c([N+](=O)[O-])c1,6.0*,.,.,6.2,.
Cc1ccccc1S(=O)(=O)NC1OC(=O)C(Cl)=C1Cl (stereo not given),100.7,7.1*,95.9,107.0,100.2
Cc1cc(NC(=O)CN2CCN(Cc3ccccc3)CC2)nc2c1c(=O)oc1ccccc12,.,22.0*,64.3,.,59.9
CC(=O)SC(C[N+](=O)[O-])c1cn(C(C)=O)c2ccccc12 (stereo not given),74.8,2.3*,2.6*,89.4,101.2
O=C(Nc1ccccc1)N1CCN(Cc2ccc3c(c2)OCO3)CC1,91.8,94.2,94.0,86.3,97.5
O=C(Nc1ccc(Cl)c(Cl)c1)C1=Cc2ccccc2OC1,2.6*,16.4*,92.1,2.6*,34.9
CC1(C)Cc2c(c(N3CCOCC3)nc3sc4c(NCc5ccccc5)nnnc4c23)CS1,6.7,2.0*,17.6*,3.2*,24.4*
COc1ccc(OC)c2sc(NC(=O)c3ccc(S(=O)(=O)N(C)C)cc3)nc12,87.9,20.9*,88.5,90.6,63.5
CCOC(=O)c1cccc(NC(=O)c2ccc(N(C)C)cc2)c1,104.1,.,.,104.0,.
Cc1cc(C(F)(F)F)n2nc(C)c(-c3ccc(Cl)cc3)c2n1,88.0,.,.,97.9,.
Cc1[nH]nc2c1C(c1cn[nH]c1-c1ccc(F)cc1)C(C#N)=C(N)O2 (stereo not given),101.6,64.8,102.8,83.3,79.5
N#Cc1cc2c(nc1SCC(=O)Nc1sc3c(c1C#N)CCC3)CCCC2,97.3,7.2*,83.9,92.5,63.4
Cc1cc(C)n(-c2nnc3n2N=C(c2ccccc2)CS3)n1,99.6,81.8,104.9,104.5,88.0
NC(=O)c1c(NC(=O)c2ccco2)sc2c1CCC2,89.5,62.6,89.5,92.0,75.5
C=CCOC(=O)c1sc(N2C(=O)c3oc4ccccc4c(=O)c3C2c2ccco2)nc1C (stereo not given),.,17.3*,58.0,.,34.9
CC(=O)C1=C(C)NC(SCC(=O)c2ccc(-c3ccccc3)cc2)=C(C#N)C1c1cccnc1 (stereo not given),21.0,6.2*,77.2,18.0,59.0
CC(=O)Oc1c(S(=O)(=O)c2ccc(C)cc2)c(C)nn1C(C)(C)C,103.7,91.3,102.4,99.6,107.6
NC(N)=N/N=C/c1ccc(OCc2ccc(Cl)cc2)cc1,1.5*,.,.,1.5*,.
Brc1cccc(C2CC(c3ccccc3)n3nnnc3N2)c1 (stereo not given),95.7,82.8,93.2,83.5,90.6
Cc1ccc(S(=O)(=O)N2CCC(C(=O)Nc3nnc(-c4ccco4)s3)CC2)cc1,91.6,37.8*,67.0,99.7,61.2
c1ccc2nc(N3CCOCC3)cnc2c1,83.8,98.2,102.3,83.7,88.9
CCOc1cc(-c2noc(N)c2C(=O)OC)cc(OCC)c1OCC,74.9,23.1*,93.9,72.6,100.3
Cc1cc(NC(=O)CCCS(=O)(=O)c2nc(-c3cccs3)cc(C(F)(F)F)n2)no1,6.7,.,.,3.3*,.
CCOC(=O)c1c(C)c(C(=O)Nc2ccccc2)c(C)n1CC,85.6,63.6,91.5,93.7,75.5
COc1ccc(CCN(C(=S)Nc2ccccc2)C2CC(=O)N(c3ccccc3)C2=O)cc1 (stereo not given),50.4,.,.,66.4,.
SMILES,bCat KO growth,H69AR inhibit,Lung fibro prol,HCT116 PTEN-null,HUVEC prolif 384
CSCCOC(=O)c1[nH]c2c(c1C)C(=O)CC(c1ccco1)C2 (stereo not given),10.3,36.6*,55.0,13.0,50.0
COCCOC(=O)c1[nH]c2c(c1C)C(=O)CC(c1ccco1)C2 (stereo not given),17.2,26.1*,53.2,19.2,44.8
Cc1c(Cl)cccc1NC(=O)CN1CCC(C(O)(c2ccccc2)c2ccccc2)CC1,60.8,.,.,60.8,.
CCOC(=O)C(C(=O)Nc1nccs1)C1CCCCC1 (stereo not given),89.0,112.0,97.2,87.4,97.2
CCCCCNC(=O)Cc1cc(=O)[nH]c(=O)[nH]1,84.5,97.0,99.6,103.5,105.0
CC1(C)CC(=O)C(C2(O)C(=O)N(Cc3ccccc3)c3ccccc32)CO1 (stereo not given),14.3,17.0*,97.4,12.2,76.3
CC(C)C1Cc2c(sc3[nH]c(=S)n(Cc4ccccc4)c(=O)c23)CO1 (stereo not given),43.2,25.4*,69.2,59.6,7.0*
CCOC(=O)Cc1c(C)nc2c(C#N)c[nH]n2c1=O,115.5,97.6,96.5,102.4,97.9
O=C1CN=CN=CN1c1ccc(Cl)cc1Cl,97.3,.,.,103.8,.
Cc1cc(N2CCC(C)CC2)nc(-n2nc(C)cc2C)n1,36.7,1.7*,93.2,48.5,120.8
OCc1ccnc2c(O)cccc12,3.2*,.,.,2.9*,.
